Experimental data from ChEMBL document CHEMBL4819084, “Discovery of 3,5-dimethylisoxazole derivatives as novel, potent inhibitors for bromodomain and extraterminal domain (BET) family” (Bioorg Med Chem, 2021).
The source made the active and inactive calls. The calls are words filed in the database; no cut-off is given here.

Legend:
[1] = molecular target: T1, Bromodomain-containing protein 4 (Homo sapiens, UniProt O60885); test: Inhibition of BRD4-BD1 (unknown origin) preincubated for 15 mins followed by substrate addition and measured after 1 hr
[2] = molecular target: T1, Bromodomain-containing protein 4; test: Potency index, ratio of 6-(3,5-Dimethylisoxazol-4-yl)-1-methyl-4-phenyl-3,4-dihydroquinazolin-2(1H)-one IC50 to test compound IC50 for inhibition of BRD4-BD1 (unknown origin)
[3] = Cytotoxicity against human MCF-10A cells assessed as inhibition of cell proliferation at 2 uM incubated for 48 hrs by MTT assay; format: cell-based
In short: (§1)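 Cryopreserved cells thawed at 37 °C, cultured one day, then seeded at 5000–10,000 cells/well in 96-well plates and left overnight to attach. Compound added at a single concentration or as a gradient series and incubated 48 h. MTT solution added and absorbance read.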

CT26 [4] = test: Antiproliferative activity against […] assessed as inhibition of cell proliferation at 2 uM incubated for 48 hrs by MTT assay relative to control; format: functional; settings: Mus musculus; in short: as §1
MCF7 = test: Antiproliferative activity against human MCF7 cells assessed as inhibition of cell proliferation at 2 uM incubated for 48 hrs by MTT assay relative to control; format: functional; in short: as §1
HepG2 [5] = test: Antiproliferative activity against human HepG2 cells assessed as inhibition of cell proliferation at 2 uM incubated for 48 hrs by MTT assay relative to control; format: functional; in short: as §1
HCT-116 = test: Antiproliferative activity against human HCT-116 cells assessed as inhibition of cell proliferation at 2 uM incubated for 48 hrs by MTT assay relative to control; format: functional; in short: as §1
U-266 [6] = test: Antiproliferative activity against human U-266 cells assessed as inhibition of cell proliferation at 0.1 uM incubated for 48 hrs by MTT assay relative to control; format: functional; in short: as §1
CT26 [7] = test: Antiproliferative activity against […] assessed as inhibition of cell proliferation incubated for 48 hrs by MTT assay; format: functional, cell-based; settings: Mus musculus, CT26, 48 h; in short: as §1
HepG2 [8] = test: Antiproliferative activity against human HepG2 cells assessed as inhibition of cell proliferation incubated for 48 hrs by MTT assay; format: functional, cell-based; settings: HepG2, 48 h; in short: as §1
U-266 [9] = test: Antiproliferative activity against human U-266 cells assessed as inhibition of cell proliferation incubated for 48 hrs by MTT assay; format: functional, cell-based; settings: U-266, 48 h; in short: as §1
U-266 [10] = test: Induction of cell cycle arrest in human U-266 cells assessed as increase in accumulation at G0/G1 phase at 1 to 2 uM incubated for 48 hrs by PI staining based flow cytometry analysis; format: functional; settings: dose 1-2 µM
In short: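 U266 cells seeded at 1 × 10⁵ per 2 mL well in six-well plates and treated at 1 and 2 μM for 48 h. Cells harvested, fixed in 70% ethanol on ice for 30 min and washed in PBS. Stained with PI (0.05 mg/mL) plus RNaseA (0.5 mg/mL) for 30 min at room temperature in the dark, then analysed by flow cytometry for cycle distribution.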

U-266 [11] = test: Induction of apoptosis in human U-266 cells assessed as nucleus condensation at 1 to 8 uM incubated for 48 hrs by DAPI staining based fluorescence microscopic analysis; format: functional, cell-based; settings: dose 1-8 µM
In short: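 U266 cells plated at 20000 cells/well in 12-well plates overnight, then treated at 1, 2 and 8 μM for 48 h. After a PBS wash, cells were stained with DAPI for 5 min, washed again and imaged under a fluorescence microscope for nuclear condensation.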

U-266 [12] = test: Induction of apoptosis in human U-266 cells incubated for 48 hrs by Annexin-V/FITC and PI staining based flow cytometry analysis; format: functional, cell-based; settings: dose 1-8 µM
In short: (§2)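 U266 cells seeded at 1 × 10⁵ per 2 mL well in six-well plates and exposed to 1, 2 or 8 μM for 48 h. Cells collected, washed twice in cold PBS and resuspended in binding buffer. Annexin V-FITC added for 15 min, then PI for 5 min, both at 37 °C in the dark. Analysed by flow cytometry.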

U-266 [13] = test: Induction of apoptosis in human U-266 cells assessed as viable cells at 1 uM incubated for 48 hrs by Annexin-V/FITC and PI staining based flow cytometry analysis (reference value: 92.6 %); format: functional; settings: read-out: Activity; in short: as §2
U-266 [14] = test: Induction of apoptosis in human U-266 cells assessed as early apoptotic cells at 1 uM incubated for 48 hrs by Annexin-V/FITC and PI staining based flow cytometry analysis (reference value: 1.36 %); format: functional; in short: as §2
U-266 [15] = test: Induction of apoptosis in human U-266 cells assessed as late apoptotic cells at 1 uM incubated for 48 hrs by Annexin-V/FITC and PI staining based flow cytometry analysis (reference value: 0.032 %); format: functional; in short: as §2
U-266 [16] = test: Induction of apoptosis in human U-266 cells assessed as necrotic cells at 1 uM incubated for 48 hrs by Annexin-V/FITC and PI staining based flow cytometry analysis (reference value: 5.99 %); format: functional; in short: as §2
U-266 [17] = test: Induction of apoptosis in human U-266 cells assessed as viable cells at 2 uM incubated for 48 hrs by Annexin-V/FITC and PI staining based flow cytometry analysis (reference value: 92.6 %); format: functional; settings: read-out: Activity; in short: as §2
U-266 [18] = test: Induction of apoptosis in human U-266 cells assessed as early apoptotic cells at 2 uM incubated for 48 hrs by Annexin-V/FITC and PI staining based flow cytometry analysis (reference value: 1.36 %); format: functional; in short: as §2
U-266 [19] = test: Induction of apoptosis in human U-266 cells assessed as late apoptotic cells at 2 uM incubated for 48 hrs by Annexin-V/FITC and PI staining based flow cytometry analysis (reference value: 0.032 %); format: functional; in short: as §2
U-266 [20] = test: Induction of apoptosis in human U-266 cells assessed as necrotic cells at 2 uM incubated for 48 hrs by Annexin-V/FITC and PI staining based flow cytometry analysis (reference value: 5.99 %); format: functional; in short: as §2
U-266 [21] = test: Induction of apoptosis in human U-266 cells assessed as viable cells at 8 uM incubated for 48 hrs by Annexin-V/FITC and PI staining based flow cytometry analysis (reference value: 92.6 %); format: functional; settings: read-out: Activity; in short: as §2
U-266 [22] = test: Induction of apoptosis in human U-266 cells assessed as early apoptotic cells at 8 uM incubated for 48 hrs by Annexin-V/FITC and PI staining based flow cytometry analysis (reference value: 1.36 %); format: functional; in short: as §2
U-266 [23] = test: Induction of apoptosis in human U-266 cells assessed as late apoptotic cells at 8 uM incubated for 48 hrs by Annexin-V/FITC and PI staining based flow cytometry analysis (reference value: 0.032 %); format: functional; in short: as §2
U-266 [24] = test: Induction of apoptosis in human U-266 cells assessed as necrotic cells at 8 uM incubated for 48 hrs by Annexin-V/FITC and PI staining based flow cytometry analysis (reference value: 5.99 %); format: functional; in short: as §2

IC50 [1]: 0.003 µM | Ratio IC50 [2]: 8 | IC50 (CT26 [7]): 15.8 µM | IC50 (HepG2 [8]): 16.7 µM
Compound: Cc1noc(C)c1-c1ccc2c(c1)C(c1ccccc1)N(CCCCN1CCN(c3ccc4nnc(Cl)n4n3)CC1)C(=O)N2C (stereo unspecified)
inhibition at 48 h, 2 µM [3]: 11.6% | inhibition at 2 µM (CT26 [4]): 41% | inhibition at 2 µM (MCF7): 35.5% | inhibition at 2 µM (HepG2 [5]): 46.7% | inhibition at 2 µM (HCT-116): 61.8% | inhibition at 0.1 µM (U-266 [6]): 52.3% | IC50 (U-266 [9]): 2.11 µM | Activity (U-266 [10]): Active | Activity (U-266 [11]): Active | Activity (U-266 [12]): Dose-Dependent Effect | viability at 1 µM (U-266 [13]): 82.6% | Activity (U-266 [14]): 13.2% | Activity (U-266 [15]): 1.23% | Activity (U-266 [16]): 3.06% | viability at 2 µM (U-266 [17]): 77.6% | Activity (U-266 [18]): 14.8% | Activity (U-266 [19]): 2.91% | Activity (U-266 [20]): 4.6% | viability at 8 µM (U-266 [21]): 65.4% | Activity (U-266 [22]): 22.7% | Activity (U-266 [23]): 6.75% | Activity (U-266 [24]): 5.11%
